Shown are actives, neighbours in structure and some others; about 3% of the full set was active somewhere.
TAAR1 antagonist = human TAAR1 antagonists, primary screen, Fluo-8 calcium fluorescence, CHO RD-HGA16 cells | antagonist | 360,000 tested, 1.5% active | Trace amine-associated receptor 1 (Homo sapiens), Q96RJ0 | inhibition, % at 3 µM | AID 624466, 2012;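 active = inhibition above a per-plate cutoff, the mean inhibition of test compounds on that plate plus 3 SD, cut at about 49% in these data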
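Test system – hTAAR1-expressing CHO RD-HGA16 cells, Gα16-coupled · Also added – β-PEA at EC80 concentration, post-compound challenge · Compound – 3 µM, single point · Incubation – dye loading 75 min at 37 °C, then 30 min room temperature · Measured by – Fluo-8 intracellular calcium dye fluorescence, real-time kinetic reads · Benchmarks – vehicle and agonist controls · Replicates – singlicate, one well per test compound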
CHRM4 antagonist = human M4 muscarinic receptor antagonists, primary screen, CHO cells, Fluo-8 calcium fluorescence | Muscarinic acetylcholine receptor M4 (Homo sapiens), P08173 | inhibition, % at 3 µM | 360,000 tested, 0.73% active | CHO-hM4 cells, ACh EC80;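 active = inhibition above its plate's cutoff, the mean inhibition of sample wells plus 3 SD, cut at about 27% in these data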
Target sequence (P08173 whole entry, looked up): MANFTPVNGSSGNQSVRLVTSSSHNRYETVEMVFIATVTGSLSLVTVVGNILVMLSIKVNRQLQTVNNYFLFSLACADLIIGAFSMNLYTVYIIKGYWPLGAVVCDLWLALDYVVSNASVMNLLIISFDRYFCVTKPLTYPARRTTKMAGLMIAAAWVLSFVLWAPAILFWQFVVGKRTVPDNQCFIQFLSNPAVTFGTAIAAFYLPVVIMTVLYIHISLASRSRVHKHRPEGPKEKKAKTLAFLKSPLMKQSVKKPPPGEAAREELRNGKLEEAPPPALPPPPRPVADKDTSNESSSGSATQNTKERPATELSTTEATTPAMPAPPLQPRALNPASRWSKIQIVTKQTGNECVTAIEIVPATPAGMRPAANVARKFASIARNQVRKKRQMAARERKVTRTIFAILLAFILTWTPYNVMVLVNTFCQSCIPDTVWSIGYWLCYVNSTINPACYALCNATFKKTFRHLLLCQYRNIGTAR
M4 ag = human M4 muscarinic receptor agonists, primary screen, CHO-K1 cells, Fluo-8 calcium fluorescence | CHO-K1 hM4/Gqi5; vehicle 0%, full acetylcholine response 100% | activation, % at 3 µM | 360,000 tested, 0.14% active;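 active = activation above the run mean over all test wells plus 3 SD, cut at about 32% in these data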;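 also: peak over basal fluorescence ratio per well then scaled between controls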
CHRM4 PAM = human M4 muscarinic receptor positive allosteric modulators, primary screen, CHO-K1 cells, Fluo-8 calcium fluorescence; CHO-K1 hM4/Gqi5, ACh EC20; 0% = ACh EC20, 100% = maximal ACh; activation, % at 3 µM; 360,000 tested, 0.4% active;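 active = activation above its plate's cutoff, the mean activation of sample wells plus 3 SD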
TAAR1 agonist = human TAAR1 agonists, primary screen, Fluo-8 calcium fluorescence, CHO RD-HGA16 cells | vehicle wells 0%, saturating PEA agonist 100% | activation, % at 3 µM | Trace amine-associated receptor 1 (Homo sapiens), Q96RJ0 | 360,000 tested, 0.99% active;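 active = activation above the mean activation of all test compounds in the run plus 3 SD, cut at about 38% in these data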
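Signal – calcium-sensitive Fluo-8 signal, excitation 470-495, emission 515-575 nm · System – RD-HGA16 (CHO) cells co-expressing Gα16 and hTAAR1 · Incubation – 17-24 h seeding, 75 min 37 °C dye, 30 min RT · Compound dosing – 3 µM single concentration · Repeats – no replicates (n 1)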
nonsel antag count = nonselective antagonists in TAAR1 counter-screen cells, counter-screen for hTAAR1 antagonist project, cell-based, fluorescence, calcium; inhibition, % at 3 µM; AID 651780, 2012; shares compounds with TAAR1 antagonist; 2,400 tested, 77% active; counterscreen cell line, antagonist mode; in the data active = inhibition above about 22%;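 also: CHO-Ga16 host cells stimulated with ATP at an EC80 level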
TAAR1 antag conf = human TAAR1 antagonists, retest of hits, confirmation, cell-based, fluorescence. shares compounds with TAAR1 antagonist. TAAR1-expressing cells, fluorescence antagonist read-out. inhibition, % at 3 µM. 2,400 tested, 40% active; in the data active = inhibition above about 49%;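 also: CHO-Ga16 host cells challenged with agonist PEA near its EC80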
Ga16 ag counter = calcium activation in Ga16-expressing cells, counter-screen for TAAR1 antagonist project, cell-based, fluorescence; shares compounds with TAAR1 antagonist; agonist counterscreen; activation, % at 3 µM; 2,400 tested, 18% active; AID 651953, 2012; in the data active = activation above about 12%
TAAR1 ag counter = TAAR1 activation by candidate antagonists – cell-based, fluorescence, counter-screen for TAAR1 antagonist project; shares compounds with TAAR1 antagonist; hTAAR1 cell line, agonist mode; activation, % at 3 µM; 2,400 tested, 2% active; AID 651955, 2012; in the data active = activation above about 37%;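 also: CHO cells stably expressing TAAR1 with calcium dye readout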
A number is an active result; i = inactive; nt = no result given.

SMILES	TAAR1 antagonist	CHRM4 antagonist	M4 ag	CHRM4 PAM	TAAR1 agonist	nonsel antag count	TAAR1 antag conf	Ga16 ag counter	TAAR1 ag counter
COc1ccc(C2=NOC(Cn3nc(C(=O)O)cc3-c3ccccc3)C2)cc1 (stereo unspecified)	i	i	i	i	i	nt	nt	nt	nt
C[C@H](NC(=O)c1nc[nH]c1C(=O)OCc1ccccc1)c1ccccc1	i	i	i	i	i	nt	nt	nt	nt
O=C(CNCc1ccc(Cl)cc1)Nc1ccc(C(=O)N2CCCCC2)cc1	i	i	i	i	i	nt	nt	nt	nt
CCCOc1ccccc1OCC(=O)Nc1ccc(S(=O)(=O)N2CCCC2)cc1	65	i	i	i	i	i	i	i	i
COc1ccc(-c2nc3ccc(Br)cn3c2Cc2ccsc2)cc1OC	i	i	i	i	i	nt	nt	nt	nt
N#Cc1ccc(-c2ccc(OCC(=O)NN=Cc3ccncc3)cc2)cc1	54	i	i	i	i	26	53	13	i
COc1ccc(/C=N\NC(=O)c2ccc([N+](=O)[O-])c(C)c2)cc1COc1ccccc1C(N)=O	i	i	i	i	i	nt	nt	nt	nt
C=CC[C@@H](CC(=O)N[C@@H](CO)Cc1ccccc1)C(=O)NC[C@H](OC(=O)[C@@H](CC=C)Cc1ccc(F)cc1)c1ccccc1	63	i	i	i	i	32	54	i	i
Cc1ccc(S(=O)(=O)Nc2cccc(C(=O)N3CCN(c4ccccc4O)CC3)c2)cc1F	61	i	i	i	i	24	i	i	i
Cc1ccccc1C(=O)N1CCC[C@@H]1C(=O)N1CCC[C@H]1C(=O)NCc1ccccc1	i	nt	nt	nt	i	nt	nt	nt	nt
COc1ccc(C(=O)N/N=C/c2ccc(OC)c(OS(=O)(=O)c3ccccc3)c2)cc1	71	i	i	i	i	i	i	i	i
CC(C)Cn1cc(-c2cccc3nccn23)cn1	i	i	i	i	i	nt	nt	nt	nt
CCOCCCn1c(SCc2nc3ccccc3s2)nc2ccccc2c1=O	49.0	i	i	i	i	i	i	i	i
COc1ccc(OC)c(NC(=O)C2(C)CCN2Cc2cccc(OC)c2F)c1 (stereo unspecified)	51	i	i	i	i	i	i	i	i
Cc1cc(C)n(-c2nc(Nc3ccccc3C(F)(F)F)nc(-n3nc(C)cc3C)n2)n1	92	i	i	i	i	42	70	13	i
O=C(Cc1cn(Cc2ccccc2)c2ccccc12)Nc1ccc(Oc2cccnc2)cc1	i	nt	nt	nt	i	nt	nt	nt	nt
COc1cc(NC(=O)c2ccc(-c3cccc(F)c3)o2)ccc1NC(=O)c1ccccc1Cl	55	i	i	i	i	23	i	i	i
CC(=NO)C1CCC2C3CCC4CC(=NO)CCC4(C)C3C(C)(O)CC12C (stereo unspecified)	76.7	i	i	i	i	28.9	51.7	17.4	i
C=CCNc1nc(N)c(C(=C(C#N)C#N)c2ccc(Br)cc2)s1	68	i	i	i	i	27	62	i	i
CC(Oc1ccccc1)C(=O)Nc1ccc(NC(=O)c2ccccc2)cc1 (stereo unspecified)	i	i	i	i	i	nt	nt	nt	nt
OCCNc1nc(Nc2cc(Cl)ccc2OC2CCCC2)nc(N2CCCC2)n1	49	i	i	i	i	22	i	i	i
CCC(=O)c1ccc(OCC(=O)Nc2nc(-c3cccnc3)cs2)cc1	74	i	i	i	i	37	55	i	i
